What all share (assay type): functional
One assay has as its system Pseudomonas aeruginosa. As to the kind of experiment: Antimicrobial activity against Pseudomonas aeruginosa 9843 by two fold serial dilution technique. Put shortly:
(§1)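 MIC determined by twofold serial broth dilution in nutrient broth, reported in μg/mL.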

The subject of another assay is Providencia rettgeri. As to the kind of experiment: Antimicrobial activity against Providencia rettgeri 21205 by two fold serial dilution technique. Put shortly: as §1
The subject of assay [1] is Staphylococcus aureus. As to the kind of experiment: Antimicrobial activity against Staphylococcus aureus 9537 by two fold serial dilution technique in presence of 50% serum.
Assay [2] concerns Staphylococcus aureus. As to the kind of experiment: Antimicrobial activity against Staphylococcus aureus 9537 by two fold serial dilution technique. The method in brief:
as §1

In assay [3] the test system is Escherichia coli. As to the kind of experiment: Antimicrobial activity against Escherichia coli 20341 by two fold serial dilution technique. Put shortly:
as §1

For a further assay, the system named is Streptococcus pneumoniae. As to the kind of experiment: Antimicrobial activity against Streptococcus pneumoniae 1985 by two fold serial dilution technique. Put shortly: as §1
Assay [4] deals with Staphylococcus aureus. As to the kind of experiment: Antimicrobial activity against methicillin-resistant Staphylococcus aureus 15097 by two fold serial dilution technique. Put shortly: (§2)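 MIC determined by twofold serial dilution in nutrient broth; values reported in μg/mL.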
The subject of a further assay is Serratia marcescens. As to the kind of experiment: Antimicrobial activity against Serratia marcescens 20019 by two fold serial dilution technique. Put shortly: as §1
The subject of assay [5] is Klebsiella pneumoniae. As to the kind of experiment: Antimicrobial activity against Klebsiella pneumoniae 20468 by two fold serial dilution technique. Put shortly:
as §1

The test system of assay [6] is Staphylococcus aureus. As to the kind of experiment: Antimicrobial activity against penicillin-resistant Staphylococcus aureus 9606 by two fold serial dilution technique. The method in brief:
as §2

The test system of the next assay is Morganella morganii. As to the kind of experiment: Antimicrobial activity against Proteus morganii 15153 by two fold serial dilution technique. Put shortly: as §1
The test system of the next assay is Streptococcus pyogenes. As to the kind of experiment: Antimicrobial activity against Streptococcus pyogenes 9604 by two fold serial dilution technique. Put shortly:
as §1

A further assay relates to Enterococcus faecalis. As to the kind of experiment: Antimicrobial activity against Streptococcus faecalis 20688 by two fold serial dilution technique. The method in brief:
as §1

Assay [7] deals with Escherichia coli. As to the kind of experiment: Antimicrobial activity against Escherichia coli 15119 by two fold serial dilution technique. The method in brief:
as §1

Assay [8] has as its system Enterobacter cloacae. As to the kind of experiment: Antimicrobial activity against Enterobacter cloacae 9659 by two fold serial dilution technique. The method in brief:
as §1

Assay [9] concerns Proteus mirabilis. As to the kind of experiment: Antimicrobial activity against Proteus mirabilis 9716 by two fold serial dilution technique. Put shortly:
as §1

The subject of assay [10] is Enterobacter cloacae. As to the kind of experiment: Antimicrobial activity against Enterobacter cloacae 9656 by two fold serial dilution technique. Put shortly:
as §1

The test system of assay [11] is Klebsiella pneumoniae. As to the kind of experiment: Antimicrobial activity against Klebsiella pneumoniae 15130 by two fold serial dilution technique. The method in brief:
as §1

Assay [12] concerns Proteus mirabilis. As to the kind of experiment: Antimicrobial activity against Proteus mirabilis 9900 by two fold serial dilution technique. The method in brief:
as §1

MIC data for five compounds are collected here from ChEMBL document CHEMBL3227971, “Synthesis and antibacterial activity of 2-oxocephalosporins” (1979).

Each structure is given as a SMILES string. Converted amounts (≈) assume the structure as drawn.

A word on the MIC: it is the smallest concentration in the dilution series that meets the test's criterion for growth inhibition.

With `CC(=O)OCC1=C(C(=O)O)N2C(=O)[C@@H](NC(=O)Cc3cccs3)[C@H]2SC1` [CEPHALOTHIN], the MIC against Pseudomonas aeruginosa was over 125 µg/mL; with Providencia rettgeri, 63 µg/mL (≈ 159 µM); in the assay on Staphylococcus aureus [1] it was 8 µg/mL; in the assay with Staphylococcus aureus [2], 0.13 µg/mL (≈ 0.328 µM); against Escherichia coli [3], 16 µg/mL (≈ 40.4 µM); in the assay with Streptococcus pneumoniae, 0.06 µg/mL (≈ 0.151 µM). For the same compound, the minimal inhibitory concentration (MIC) with Staphylococcus aureus [4] is 32 µg/mL (≈ 80.7 µM); against Serratia marcescens it was over 125 µg/mL; against Klebsiella pneumoniae [5], over 125 µg/mL; against Staphylococcus aureus [6], 0.5 µg/mL (≈ 1.26 µM); in the assay on Morganella morganii it was over 125 µg/mL; against Streptococcus pyogenes it was 0.13 µg/mL (≈ 0.328 µM). Also, the MIC against Enterococcus faecalis is 32 µg/mL (≈ 80.7 µM); in the assay on Escherichia coli [7] it was 16 µg/mL (≈ 40.4 µM); against Enterobacter cloacae [8], over 125 µg/mL; in the assay with Proteus mirabilis [9], 2 µg/mL (≈ 5.04 µM); against Enterobacter cloacae [10], over 125 µg/mL; with Klebsiella pneumoniae [11] it was 16 µg/mL (≈ 40.4 µM). In the assay with Proteus mirabilis [12], this compound came in with a minimal inhibitory concentration (MIC) of 1 µg/mL (≈ 2.52 µM).

On to `CC(=O)OCC1=C(C(=O)O)N2C(=O)[C@@H](NC(=O)Cc3cccs3)[C@H]2SC1=O`, for which the minimum inhibitory concentration (MIC) in the assay on Pseudomonas aeruginosa is over 125 µg/mL; against Providencia rettgeri, over 125 µg/mL; in the assay on Staphylococcus aureus [1], 63 µg/mL; in the assay on Staphylococcus aureus [2] it was 4 µg/mL (≈ 9.75 µM); against Escherichia coli [3], over 125 µg/mL; against Streptococcus pneumoniae it was 1 µg/mL (≈ 2.44 µM). Moreover, the minimal inhibitory concentration (MIC) is over 125 µg/mL in the assay with Staphylococcus aureus [4]; over 125 µg/mL in the assay with Serratia marcescens; over 125 µg/mL with Klebsiella pneumoniae [5]; 16 µg/mL (≈ 39 µM) with Staphylococcus aureus [6]; over 125 µg/mL against Morganella morganii; 1 µg/mL (≈ 2.44 µM) in the assay on Streptococcus pyogenes. In addition, the minimum inhibitory concentration (MIC) against Enterococcus faecalis was 125 µg/mL (≈ 305 µM); against Escherichia coli [7], over 125 µg/mL; in the assay on Enterobacter cloacae [8], over 125 µg/mL; in the assay on Proteus mirabilis [9] it was 63 µg/mL (≈ 153 µM); against Enterobacter cloacae [10], over 125 µg/mL; in the assay on Klebsiella pneumoniae [11], over 125 µg/mL. In the assay on Proteus mirabilis [12], this compound came in with a minimal inhibitory concentration (MIC) of 32 µg/mL (≈ 78 µM).

For the compound `CC1=C(C(=O)O)N2C(=O)[C@@H](N)[C@H]2SC1=O.Cc1ccc(S(=O)(=O)O)cc1`, the minimum inhibitory concentration (MIC) against Pseudomonas aeruginosa is over 125 µg/mL; against Providencia rettgeri it was 125 µg/mL; in the assay on Staphylococcus aureus [1] it was over 63 µg/mL; with Staphylococcus aureus [2], 32 µg/mL; against Escherichia coli [3], over 125 µg/mL; with Streptococcus pneumoniae, 63 µg/mL. Further, the minimum inhibitory concentration (MIC) in the assay with Staphylococcus aureus [4] was 125 µg/mL; in the assay with Serratia marcescens, over 125 µg/mL; in the assay on Klebsiella pneumoniae [5], over 125 µg/mL; in the assay with Staphylococcus aureus [6], over 125 µg/mL; against Morganella morganii, over 125 µg/mL; in the assay with Streptococcus pyogenes it was 125 µg/mL. Moreover, the minimum inhibitory concentration (MIC) in the assay on Enterococcus faecalis was 32 µg/mL; against Escherichia coli [7], over 125 µg/mL; against Enterobacter cloacae [8] it was over 125 µg/mL; in the assay on Proteus mirabilis [9], 125 µg/mL; in the assay with Enterobacter cloacae [10], over 125 µg/mL; with Klebsiella pneumoniae [11], over 125 µg/mL. The compound also showed an MIC with Proteus mirabilis [12] of over 125 µg/mL.

On to `CC1=C(C(=O)O)N2C(=O)[C@@H](NC(=O)Cc3cccs3)[C@H]2SC1=O`, for which the minimum inhibitory concentration (MIC) was over 125 µg/mL with Pseudomonas aeruginosa; over 125 µg/mL in the assay on Providencia rettgeri; over 63 µg/mL in the assay on Staphylococcus aureus [1]; 8 µg/mL (≈ 22.7 µM) against Staphylococcus aureus [2]; over 125 µg/mL with Escherichia coli [3]; 63 µg/mL (≈ 179 µM) with Streptococcus pneumoniae. The MIC with Staphylococcus aureus [4] was over 125 µg/mL; in the assay on Serratia marcescens it was over 125 µg/mL; in the assay on Klebsiella pneumoniae [5], over 125 µg/mL; against Staphylococcus aureus [6] it was over 125 µg/mL; against Morganella morganii, over 125 µg/mL; in the assay with Streptococcus pyogenes, 125 µg/mL (≈ 355 µM). The MIC in the assay with Enterococcus faecalis is 63 µg/mL (≈ 179 µM); against Escherichia coli [7], over 125 µg/mL; against Enterobacter cloacae [8], over 125 µg/mL; against Proteus mirabilis [9], 63 µg/mL (≈ 179 µM); in the assay with Enterobacter cloacae [10], over 125 µg/mL; in the assay on Klebsiella pneumoniae [11] it was over 125 µg/mL. Also, it took 63 µg/mL (≈ 179 µM) to inhibit growth in the assay with Proteus mirabilis [12] (MIC).

Turning to `CC1=C(C(=O)O)N2C(=O)[C@@H](NC(=O)COc3ccccc3)[C@H]2SC1=O`, the minimal inhibitory concentration (MIC) in the assay on Pseudomonas aeruginosa was over 125 µg/mL; in the assay with Providencia rettgeri it was over 125 µg/mL; in the assay with Staphylococcus aureus [1], over 63 µg/mL; in the assay on Staphylococcus aureus [2] it was 8 µg/mL (≈ 22.1 µM); in the assay on Escherichia coli [3], over 125 µg/mL; against Streptococcus pneumoniae, 32 µg/mL (≈ 88.3 µM). The MIC against Staphylococcus aureus [4] is over 125 µg/mL; against Serratia marcescens it was over 125 µg/mL; with Klebsiella pneumoniae [5] it was over 125 µg/mL; against Staphylococcus aureus [6], 125 µg/mL (≈ 345 µM); with Morganella morganii it was over 125 µg/mL; against Streptococcus pyogenes, 32 µg/mL (≈ 88.3 µM). For the same compound, the MIC against Enterococcus faecalis was 63 µg/mL (≈ 174 µM); against Escherichia coli [7], over 125 µg/mL; in the assay with Enterobacter cloacae [8] it was over 125 µg/mL; against Proteus mirabilis [9] it was 125 µg/mL (≈ 345 µM); with Enterobacter cloacae [10], over 125 µg/mL; in the assay with Klebsiella pneumoniae [11], over 125 µg/mL. The compound further yielded an MIC against Proteus mirabilis [12] of 125 µg/mL (≈ 345 µM).
